Records with an inconclusive call do not appear.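 The calls were made as follows, unless noted: active = growth inhibition above 25% in both replicates, a cutoff set 3 SD above the mean; inconclusive = above 25% in only one replicate; inactive = the rest.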
What was measured:
[1] = S. cerevisiae growth inhibition in permissive medium (OD615), pilot counter-assay for S. cerevisiae lifespan shortening project, permissive growth control (AID 705); details: OD615, 24 h, at 10 µM, active compounds read high
Outline: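 Material: engineered DeaD yeast; compound dosing: one dose 10 µM, DMSO 0.25% final; measure: yeast growth inhibition indicated by reduced 24 h OD615; detection: OD615 turbidity read; incubation: cells pre-grown 4 h, then 24 h compound exposure, 30 °C humidified; medium: permissive synthetic complete medium with raffinose and galactose carbon sources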

[2] = S. cerevisiae growth inhibition in restrictive medium, OD615, pilot screen, restrictive growth control, yeast lifespan reduction project (AID 706;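 active = growth inhibition above a set limit, 3 SD over mean compound inhibition, in both replicates, cut at about 43% in these data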;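 also: modified DeaD lifespan yeast strain shifted to restrictive glucose medium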); details: OD615, 48 h, at 10 µM, active compounds read high
Outline: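 material = engineered S. cerevisiae DeaD strain | medium = glucose-based CSMM-D restrictive medium | times = 4 h pre-incubation, 48 h exposure at 30 °C | technique = OD615 absorbance reading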

[3] = doxorubicin toxicity protection in MRP-1 cells – H69AR cells, CellTiter-Glo, duplicate, MRP-1 activator project, pilot screen (AID 807;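 active = viability increase at or above a cutoff of the median across tested compounds plus 3 SD, cut at about 8.5% in these data, passing the limit was not always enough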;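 also: compound pretreatment 18-22 h then 72 h combined with doxorubicin; 0% = doxorubicin alone and 100% = vehicle without doxorubicin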); details: H69AR viability with doxorubicin, CellTiter-Glo luminescence; at 10 µM; active compounds read high
[4] = viability of HCT116 without oncogenic beta-catenin – human colon tumor cells, pilot screen (AID 823;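 active = cell viability at or below a set limit in both duplicate runs, the limit being the all-compound median minus 4 SD, cut at about 23% in these data, passing the limit was not always enough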;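 also: 0% = wells killed by 20 µM Hyamine and 100% = untreated DMSO cell wells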); details: HCT116 beta-catenin knockout viability, CellTiter-Glo, 60 h; at 10 µM; active compounds read low
[5] = viability of PTEN-null HCT116 cells – cell-based, HCT116 clonal line, CellTiter-Glo, pilot screen (AID 824;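 active = viability at or below 27.92% in each of two runs, the all-compound median minus 4 SD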;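 also: 0% = 20 µM Hyamine control and 100% = vehicle cell control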); details: HCT116 PTEN-deleted viability, 60 h, at 10 µM, active compounds read low
[6] = RAM pathway blockade in budding yeast – dse1pr::URA3 reporter, 5-FOA selection, pilot screen (AID 869;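 active = inhibition over a set limit, the all-compound mean plus 3 SD, in both replicate runs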;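 also: 0% = DMSO wells with no growth and 100% = 10 µM 1-NA-PP1 with full growth; RAM network block rescues cells from 5-FOA so hits raise OD615 growth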); details: S. cerevisiae dse1pr::URA3 5-FOA growth, OD615, 2 d; at 10 µM; active compounds read high; strain carries analog-sensitive mutant Cbk1 kinase
[7] = RAM signaling pathway blockade in yeast – S. cerevisiae, Pdr1DBD-CYC8 efflux-inhibited sensitized strain, primary screen (AID 1298;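 active = RAM network inhibition above 8.4% in each of two replicates, 3 SD over the compound average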;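 also: 0% = DMSO untreated cells without growth and 100% = 10 µM 1-NA-PP1 full growth; higher means more yeast growth rescued from 5-FOA killing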); details: S. cerevisiae cbk1-as DSE1-URA3 strain, 5-FOA growth OD615, 2 d; at 50 µM; active compounds read high

CN1CCc2c(sc(NC(=O)c3ccc(S(=O)(=O)N4CCOCC4)cc3)c2C(N)=O)C1
inactive: growth inhibition [1] -5.07% | growth inhibition [2] -4.6% | viability increase [3] -0.65% | viability [4] 111% | viability [5] 103% | inhibition [6] -0.19% | RAM network inhibition [7] 7.28%

CC(=O)C1=C(O)C(=O)N(c2nnn(C)n2)C1c1cccs1 (stereo not drawn)
inactive: growth inhibition [1] -9.56% | growth inhibition [2] -6.22% | viability increase [3] -1.76% | viability [4] 107% | viability [5] 95.8% | inhibition [6] 2.02% | RAM network inhibition [7] 0.72%

O=c1[nH]cnc2c1sc(=S)n2-c1ccccc1
inactive: growth inhibition [1] 10.2% | growth inhibition [2] 29.8% | viability increase [3] -0.17% | viability [4] 101% | viability [5] 97.1% | inhibition [6] 1.87% | RAM network inhibition [7] 8.71%

COc1ccc(C)cc1NC(=O)CN(c1ccc(F)cc1)S(C)(=O)=O
inactive: growth inhibition [1] -20.5% | growth inhibition [2] -18.5% | viability increase [3] -1.76% | viability [4] 92.4% | viability [5] 103% | inhibition [6] 1.31% | RAM network inhibition [7] 4.09%

CCOC(=O)NC(Nc1cc(C)ccn1)(C(F)(F)F)C(F)(F)F
inactive: growth inhibition [1] 0.885% | growth inhibition [2] -3.62% | viability increase [3] -1.93% | viability [4] 104% | viability [5] 100% | inhibition [6] 0.28% | RAM network inhibition [7] -1.18%

CC1CCN(CCCNC(=O)CN2CCN(Cc3ccc(Cl)cc3)C2=O)CC1
inactive: growth inhibition [1] -8.6% | growth inhibition [2] -8.52% | viability increase [3] -0.83% | viability [4] 90.8% | viability [5] 89.3% | inhibition [6] 2.27% | RAM network inhibition [7] 4.2%

O=C(c1cc2c(ccc3ccccc32)oc1=O)N1CCN(CCO)CC1
inactive: growth inhibition [1] -9.81% | growth inhibition [2] -3.65% | viability increase [3] -2.23% | viability [4] 88.8% | viability [5] 93.7% | inhibition [6] 3.29% | RAM network inhibition [7] -1.69%

COc1ccccc1NC(=O)c1c(NC(=O)c2ccco2)sc2c1CCC2
inactive: growth inhibition [1] -9.49% | growth inhibition [2] -18.1% | viability increase [3] -2.92% | viability [4] 80.2% | viability [5] 72% | inhibition [6] 2.31% | RAM network inhibition [7] 2.6%

Cc1cc(C(=O)N2CCN(Cc3ccc4c(c3)OCO4)CC2)on1
inactive: growth inhibition [1] -6.71% | growth inhibition [2] -10.4% | viability increase [3] 0.9% | viability [4] 97.2% | viability [5] 105% | inhibition [6] 1.79% | RAM network inhibition [7] 2.8%

Cc1noc(C(=O)Nc2sc3c(c2C#N)CCC3)c1Cl
inactive: growth inhibition [1] -6.86% | growth inhibition [2] 2.54% | viability increase [3] -1.69% | viability [4] 65.8% | viability [5] 55.6% | inhibition [6] 1.84% | RAM network inhibition [7] 2.59%

Cc1ccccc1OCC(O)Cn1c(NCCN(C)C)nc2c1c(=O)n(C)c(=O)n2C (stereo not drawn)
inactive: growth inhibition [1] -13.3% | growth inhibition [2] 2.24% | viability increase [3] -1.92% | viability [4] 93.5% | viability [5] 99.4% | inhibition [6] 2.01% | RAM network inhibition [7] 1.15%

C=CCNC(=O)C1CCN(S(=O)(=O)c2ccc(Br)cc2)CC1
inactive: growth inhibition [1] -8.89% | growth inhibition [2] -18% | viability increase [3] -2.46% | viability [4] 48.1% | viability [5] 48.1% | inhibition [6] 0.52% | RAM network inhibition [7] 1.76%

COc1ccc(C(C#N)(CCC#N)CCC#N)cc1OC
inactive: growth inhibition [1] -14.5% | growth inhibition [2] -4.89% | viability increase [3] -1.32% | viability [4] 99.7% | viability [5] 105% | inhibition [6] 1.13% | RAM network inhibition [7] 3.89%

COCCNC(=O)C1c2cc(OC)c(OC)cc2C(=O)N(C)C1c1cccnc1 (stereo not drawn)
inactive: growth inhibition [1] -5.99% | growth inhibition [2] -8.46% | viability increase [3] 0.41% | viability [4] 91.3% | viability [5] 92% | inhibition [6] -0.34% | RAM network inhibition [7] 5.06%

Cc1ccc2c(c1)N(CCCC(=O)NCc1ccc3c(c1)OCO3)C(=O)CO2
inactive: growth inhibition [1] -5.25% | growth inhibition [2] -25.1% | viability increase [3] -6.26% | viability [4] 95.4% | viability [5] 83.9% | inhibition [6] 0.43% | RAM network inhibition [7] 1.64%

Cc1ccc(C2CC(c3ccccc3Cl)n3nc(N)nc3N2)cc1 (stereo not drawn)
inactive: growth inhibition [1] 0.815% | growth inhibition [2] 6.86% | viability increase [3] 2.22% | viability [4] 99.7% | viability [5] 92.5% | inhibition [6] 1.88% | RAM network inhibition [7] 1.81%

O=C(NCCC1=CCCCC1)C1CCN(c2nnc(-n3cccc3)s2)CC1
inactive: growth inhibition [1] 3.32% | growth inhibition [2] 4.32% | viability increase [3] -0.38% | viability [4] 85.2% | viability [5] 82.2% | inhibition [6] 2.42% | RAM network inhibition [7] 1.13%

Cc1cccc(OCCSc2cc(C)nc(N)n2)c1
inactive: growth inhibition [1] -6.16% | growth inhibition [2] -8.02% | viability increase [3] -1.44% | viability [4] 89.1% | viability [5] 79.1% | inhibition [6] -0.215% | RAM network inhibition [7] -2.06%

Cc1ccc(C(c2sc3ncnn3c2O)N2CCC(C)CC2)cc1 (stereo not drawn)
inactive: growth inhibition [1] 1.13% | growth inhibition [2] 10.3% | viability increase [3] 3.76% | viability [4] 102% | viability [5] 90.2% | inhibition [6] 1.9% | RAM network inhibition [7] 2.69%

O=C(O)CCCCCN1C(=O)C(=O)/C(=C(/O)c2ccccc2)C1c1ccccc1 (stereo not drawn)
inactive: growth inhibition [1] -21.2% | growth inhibition [2] -18.6% | viability increase [3] 0.21% | viability [4] 100% | viability [5] 103% | inhibition [6] 3.47% | RAM network inhibition [7] 2.1%

COc1cc(NC(=O)c2onc(C)c2Cl)c(OC)cc1Cl
inactive: growth inhibition [1] -3% | growth inhibition [2] -6.72% | viability increase [3] -5.82% | viability [4] 91.7% | viability [5] 94.5% | inhibition [6] 1.35% | RAM network inhibition [7] 3.23%

CC(C)(C)SCCNS(=O)(=O)c1ccc(F)cc1
inactive: growth inhibition [1] -4.57% | growth inhibition [2] 3.38% | viability increase [3] 0.35% | viability [4] 94.2% | viability [5] 89.5% | inhibition [6] 0.725% | RAM network inhibition [7] 0.56%

COc1ccc(C)cc1S(=O)(=O)NC1CCCCC1
inactive: growth inhibition [1] -9.02% | growth inhibition [2] -4.09% | viability increase [3] -0.23% | viability [4] 101% | viability [5] 101% | inhibition [6] 0.525% | RAM network inhibition [7] 6.79%

Cc1ccc(-n2c(=O)[nH]cc(C(=O)Nc3ccc4c(c3)OCO4)c2=O)cc1C
inactive: growth inhibition [1] -15.8% | growth inhibition [2] -15% | viability increase [3] 0.27% | viability [4] 107% | viability [5] 94.8% | inhibition [6] 1.78% | RAM network inhibition [7] 3.26%

Source: PubChem BioAssay
